According to ChEMBL document CHEMBL3046748, “Antifeedant effects of the limonoids from Entandrophragma candolei (Meliaceae) on the gram pod borer, Helicoverpa armigera (Lepidoptera: Noctuidae)” (J Agric Food Chem, 2003):
Converted amounts (≈) assume the structure as drawn. The source made the active and inactive calls. The rule behind the calls is not given here.

Columns and labels:
Helicoverpa armigera [1] = test: Antifeedant activity against Helicoverpa armigera fed on compound-treated artificial diet assessed as inhibition of consumption at 100 ppm after 3 days relative to control; format: functional; conditions: 72 h
Helicoverpa armigera [2] = test: Antifeedant activity against neonate larva of Helicoverpa armigera assessed as growth inhibition after 7 days by dietary assay; format: functional, organism-based; conditions: for EC95: Helicoverpa armigera, feed or water, 168 h
Method in brief: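 Two 24-h-old neonates were placed per cup on 1 g fresh-weight treated artificial diet. Cups were held in a tray lined with moist filter paper at 27±2 °C under 16:8 LD. Growth was taken from larval weight after 7 d as % of control, with mortality recorded. Forty larvae were used per concentration. EC50 was obtained by regression analysis.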

Helicoverpa armigera [3] = test: Antifeedant activity against third-instar larva of Helicoverpa armigera assessed as growth inhibition after 7 days by dietary assay; format: functional, organism-based
Helicoverpa armigera [4] = test: Antifeedant activity against Helicoverpa armigera fed on compound-treated artificial diet assessed as growth inhibition at 50 to 100 ppm after 3 days relative to control; format: functional
Helicoverpa armigera [5] = test: Antifeedant activity against fourth-instar larva of Helicoverpa armigera assessed as relative growth rate ratio per unit weight per day at 10 ppm applied topically measured after 3 days (reference value: 0.8 +/- 0.03); format: functional
Helicoverpa armigera [6] = test: Antifeedant activity against neonate larva of Helicoverpa armigera assessed as decrease in consumption of diet after 7 days by dietary assay; format: functional
Helicoverpa armigera [7] = test: Antifeedant activity against fourth-instar larva of Helicoverpa armigera fed on compound treated artificial diet assessed as efficiency of conversion of ingested food at 50 ppm after 3 days (reference value: 20.3 +/- 2.7%); format: functional, Instar larval stage
Helicoverpa armigera [8] = test: Antifeedant activity against fourth-instar larva of Helicoverpa armigera assessed as relative growth rate ratio per unit weight per day at 5 ppm applied topically measured after 3 days (reference value: 0.8 +/- 0.03); format: functional
Helicoverpa armigera [9] = test: Antifeedant activity against fourth-instar larva of Helicoverpa armigera assessed as efficiency of conversion of ingested food at 5 ppm applied topically measured after 3 days (reference value: 20.3 +/- 2.7%); format: functional, Instar larval stage
Helicoverpa armigera [10] = test: Antifeedant activity against third-instar larva of Helicoverpa armigera assessed as decrease in weight gain at 2 to 10 ug/larva applied topically measured after 7 days relative to control; format: functional, organism-based
Method in brief: (§1)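 Larvae were dosed topically at 2-10 µg/larva in 0.5 µL acetone on the dorsal terga, with acetone-only controls. They were then fed untreated artificial diet, and diet consumption and weight gain were compared with controls over 7 d.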

Helicoverpa armigera [11] = test: Antifeedant activity against fourth-instar larva of Helicoverpa armigera fed on compound treated artificial diet assessed as relative growth rate ratio per unit weight per day at 50 ppm after 3 days (reference value: 0.8 +/- 0.03); format: functional
Helicoverpa armigera [12] = test: Antifeedant activity against fourth-instar larva of Helicoverpa armigera fed on compound treated artificial diet assessed as efficiency of conversion of ingested food at 100 ppm after 3 days (reference value: 20.3 +/- 2.7%); format: functional, Instar larval stage
Helicoverpa armigera [13] = test: Antifeedant activity against pre-starved third-instar larva of Helicoverpa armigera assessed as decrease in feeding after 6 hr by choice feeding assay relative to control; format: functional, organism-based
Method in brief: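 Diet choice test in 9-cm Petri dishes: two preweighed cubes of diet with compound (25-100 ppm) alternated with two control cubes. A single 2- to 10-h-old third instar, pre-starved 4 h, was placed centrally. Consumption of each cube was weighed after 6 h, with 10 replicates per concentration. Deterrence index = (C − T)/(C + T) × 100.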

Helicoverpa armigera [14] = test: Antifeedant activity against fourth-instar larva of Helicoverpa armigera assessed as relative consumption rate ratio per unit weight per day at 5 ppm applied topically measured after 3 days (reference value: 3.85 +/- 0.9); format: functional
Helicoverpa armigera [15] = test: Antifeedant activity against third-instar larva of Helicoverpa armigera assessed as decrease in food consumption at 2 to 10 ug/larva applied topically measured after 7 days relative to control; format: functional, organism-based; method in brief: as §1
Helicoverpa armigera [16] = test: Antifeedant activity against fourth-instar larva of Helicoverpa armigera fed on compound treated artificial diet assessed as relative consumption rate ratio per unit weight per day at 50 ppm after 3 days (reference value: 3.85 +/- 0.9); format: functional
Helicoverpa armigera [17] = test: Antifeedant activity against fourth-instar larva of Helicoverpa armigera fed on compound treated artificial diet assessed as relative consumption rate ratio per unit weight per day at 100 ppm after 3 days (reference value: 3.85 +/- 0.9); format: functional
Helicoverpa armigera [18] = test: Antifeedant activity against fourth-instar larva of Helicoverpa armigera assessed as efficiency of conversion of ingested food at 10 ppm applied topically measured after 3 days (reference value: 20.3 +/- 2.7%); format: functional, Instar larval stage
Helicoverpa armigera [19] = test: Antifeedant activity against fourth-instar larva of Helicoverpa armigera assessed as relative consumption rate ratio per unit weight per day at 10 ppm applied topically measured after 3 days (reference value: 3.85 +/- 0.9); format: functional
Helicoverpa armigera [20] = test: Antifeedant activity against fourth-instar larva of Helicoverpa armigera fed on compound treated artificial diet assessed as relative growth rate ratio per unit weight per day at 100 ppm after 3 days (reference value: 0.8 +/- 0.03); format: functional
Helicoverpa armigera [21] = test: Antifeedant activity against pre-starved third-instar larva of Helicoverpa armigera after 6 hr by choice feeding assay; format: functional
Method in brief: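 H. armigera from lab culture on artificial diet, 27±1 °C, 16:8 LD. Single 2–10-h-old third instar, starved 4 h, in 9-cm Petri dish. Two preweighed diet cubes with compound (25–100 ppm) alternated with two control cubes. Consumption per cube measured after 6 h. 10 replicates per concentration. Deterrence index = (C − T)/(C + T) × 100.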

SMILES | inhibition at 100 ppm (Helicoverpa armigera [1]) [%] | EC50 (Helicoverpa armigera [2]) [ppm] | EC95 (Helicoverpa armigera [2]) [µg/mL] | EC50 (Helicoverpa armigera [3]) [ppm] | growth inhibition (GI) (Helicoverpa armigera [4]) [%] | Ratio (Helicoverpa armigera [5]) | Activity (Helicoverpa armigera [7]) [%] | Ratio (Helicoverpa armigera [8]) | Activity (Helicoverpa armigera [9]) [%] | Activity (Helicoverpa armigera [10]) | Ratio (Helicoverpa armigera [11]) | Activity (Helicoverpa armigera [12]) [%] | Activity (Helicoverpa armigera [13]) | Ratio (Helicoverpa armigera [14]) | Activity (Helicoverpa armigera [15]) | Ratio (Helicoverpa armigera [16]) | Ratio (Helicoverpa armigera [17]) | Activity (Helicoverpa armigera [18]) [%] | Ratio (Helicoverpa armigera [19]) | Ratio (Helicoverpa armigera [20]) | further results
C/C=C(\C)C(=O)O[C@H]1C[C@@H](OC(C)=O)[C@@]2(C(=O)OC)CO[C@H]3[C@@H](O)[C@@](C)([C@]45O[C@@]4(C)[C@@H]4C[C@H]5O[C@@H]5OC=C[C@@]54O)[C@H]4[C@]1(CO[C@]4(O)C(=O)OC)[C@@H]32 [AZADIRACHTIN A] | ≤ 76 | 0.26 | 1.46 (≈ 2.03 µM) | 0.4 | ≤ 75 | – | – | – | – | – | – | – | – | – | – | – | – | – | – | – | –
C=C1[C@@H]([C@@]2(C)[C@@H](OC(C)=O)CC(=O)O[C@](C)(COC(C)=O)[C@@H]2CC(=O)OC)[C@@H](OC=O)[C@H](OC(=O)[C@H](O)[C@H](C)CC)[C@]2(C)[C@@H](c3ccoc3)C[C@H]3O[C@]132 | 69.1 | 3.2 | 30.6 (≈ 41 µM) | 55.7 | 60 | 0.87 | 26.2 | 0.88 | 25.2 | inactive | 0.36 | 26.4 | Active | 3.48 | inactive | 1.38 | 1.06 | 25.9 | 3.36 | 0.28 | Activity (Helicoverpa armigera [6]): Dose-dependent effect; Activity (Helicoverpa armigera [6]; record 2): 50.2%
C=C1[C@@H]([C@@]2(C)[C@@H](OC(C)=O)CC(=O)O[C@](C)(COC(C)=O)[C@@H]2CC(=O)OC)[C@@H](OC=O)[C@H](OC(=O)[C@H](OC(C)=O)[C@H](C)CC)[C@]2(C)[C@@H](c3ccoc3)C[C@H]3O[C@]132 | 72.8 | 2.6 | 30.8 (≈ 39 µM) | 45.7 | 60 | 0.8 | 20.1 | 0.85 | 22.1 | inactive | 0.35 | 19 | Active | 3.74 | inactive | 1.74 | 1.08 | 21.3 | 3.78 | 0.2 | Activity (Helicoverpa armigera [6]): Dose-dependent effect; Activity (Helicoverpa armigera [6]; record 2): 50.2%; DI50 (Helicoverpa armigera [21]): 48.3 ppm
C=C1[C@@H]([C@@]2(C)[C@@H](OC(C)=O)CC(=O)O[C@](C)(COC(C)=O)[C@@H]2C(=O)OC)[C@@H](OC=O)[C@H](OC(=O)[C@H](O)[C@H](C)CC)[C@@]2(C)[C@H](c3ccoc3)CC(=O)[C@]12O [PRIEURIANIN] | 57.7 | 18.8 | 169 (≈ 226 µM) | 92.2 | 60 | 0.82 | 20 | 0.83 | 22.1 | inactive | 0.41 | 19.8 | Active | 3.74 | inactive | 2.04 | 1.63 | 21.6 | 3.79 | 0.32 | DI50 (Helicoverpa armigera [21]): 91.4 ppm
